In brackets after ≈: the same amount, converted by molar mass.

Among the data in ChEMBL document CHEMBL4400512, “Searching for new agents active against Candida albicans biofilm: A series of indole derivatives, design, synthesis and biological evaluation” (Eur J Med Chem, 2019) are MBIC50 and MIC50 values, retold here.

Data set [1] deals with Candida albicans. Put plainly: Antibiofilm activity against Candida albicans ATCC 10231 assessed as inhibition of biofilm formation by XTT reduction assay. Type of data set: functional. The essentials: (§1)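 Biofilm assay after Pierce et al., with compound applied either during biofilm formation or to 24 h pre-formed (mature) biofilm. Read-out is metabolic activity of cells in the biofilm by XTT reduction. BMIC50 is the lowest concentration giving a 50% drop relative to untreated growth control. Tested in triplicate, at least two experiments on separate dates; median reported.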
Background: Tetrazolium assays rely on reduction of a dye to a coloured formazan, in cell work by metabolically active cells.

The subject of data set [2] is Candida albicans. Nature of the data set: Antifungal activity against planktonic form of Candida albicans ATCC 10231 by broth microdilution method. Type of data set: organism-based. Particulars: in vitro. The procedure, abridged: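 CLSI M27-A3 broth microdilution. Cells grown on Sabouraud dextrose agar at 35°C for 24 h; final inoculum 1×10^3–5×10^3 cells/mL. Compounds from DMSO stocks, final DMSO below 1%, final range 256–0.25 µg/mL. Controls were DMSO 1% and fluconazole reference. MIC50 is the lowest concentration giving ≥50% growth inhibition. Three independent experiments in duplicate; median reported.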
(In broth dilution the organism is exposed to a series of concentrations in liquid medium.)

The test system of data set [3] is Candida albicans. Nature of the data set: Antibiofilm activity against Candida albicans ATCC 10231 assessed as inhibition of mature biofilm formation by XTT reduction assay. Type of data set: functional. The procedure, abridged: as §1

Consider `NCCc1c[nH]c2ccccc12` [TRYPTAMINE], for which the MBIC50 was 128 µg/mL in data set [1] and over 128 µg/mL in data set [3]. In addition, the MIC50 in data set [2] is over 128 mg/L.

For `Clc1ccc(CNCCc2c[nH]c3ccccc23)cc1`, the MBIC50 in data set [1] came out at 16 µg/mL; in data set [3] it was 32 µg/mL. Besides, in data set [2], the MIC50 was determined as 32 mg/L (≈ 112 µM).

For `COc1ccc(CNCCc2c[nH]c3ccccc23)cc1[N+](=O)[O-]`, the MBIC50 in data set [1] turned out to be 128 µg/mL; in data set [3], 32 µg/mL. This compound registered an MIC50 in data set [2] of over 128 mg/L.

As to `O=C(NCCc1c[nH]c2ccccc12)c1ccccc1`, the MBIC50 in data set [1] and in data set [3] was 32 µg/mL throughout. The MIC50 in data set [2] was over 128 mg/L.

In the case of `Brc1cccc(CNCCc2c[nH]c3ccccc23)c1`, the MBIC50 is 4 µg/mL in data set [1] and 32 µg/mL in data set [3]. In data set [2], this compound registered an MIC50 of 64 mg/L (≈ 194 µM).

Turning to `O=[N+]([O-])c1ccc(/C=C/CNCCc2c[nH]c3ccccc23)cc1`, the results for the MBIC50 in data set [1] and in data set [3] were 8 µg/mL and over 128 µg/mL, respectively. Besides, the MIC50 in data set [2] is over 128 mg/L.

In the case of `O=C(NCCc1c[nH]c2ccccc12)c1ccccn1`, the MBIC50 in data set [1] and in data set [3] was 32 µg/mL in each case. Also, the MIC50 in data set [2] is over 128 mg/L.

For the compound `O=[N+]([O-])c1cccc(Cl)c1CNCCc1c[nH]c2ccccc12`, the MBIC50 in data set [1] came out at 16 µg/mL; in data set [3], 8 µg/mL. The compound further had an MIC50 in data set [2] of over 128 mg/L.

For `O=C(NCCc1c[nH]c2ccccc12)c1cccnc1` [NICOTREDOLE], the MBIC50 in data set [1] was over 128 µg/mL; in data set [3] it was 64 µg/mL. In data set [2], this compound came in with an MIC50 of over 128 mg/L.

In the case of `CN(C)c1ccc(CNCCc2c[nH]c3ccccc23)cc1`, the MBIC50 stood at 32 µg/mL in data set [1] and 16 µg/mL in data set [3]. Moreover, in data set [2], the MIC50 was over 128 mg/L.
